Data reported in publication PMC12297293 (Nature Communications, 2025).
Residue numbers refer to the chain shown, from its start. Counter-ions that a name gives are not always drawn. Like-named read-outs stand apart in the source and are kept apart here. Blank lines part the entries; values can stand above or below the molecule they belong to.

What was measured:
human GMPK wild type [1] = molecular target: T1, human GMPK wild type (Homo sapiens, UniProt Q16774); assay: NADH-dependent enzyme activity assay, wild-type GMPK; assay type: biochemical
T1 sequence (Q16774 1-197): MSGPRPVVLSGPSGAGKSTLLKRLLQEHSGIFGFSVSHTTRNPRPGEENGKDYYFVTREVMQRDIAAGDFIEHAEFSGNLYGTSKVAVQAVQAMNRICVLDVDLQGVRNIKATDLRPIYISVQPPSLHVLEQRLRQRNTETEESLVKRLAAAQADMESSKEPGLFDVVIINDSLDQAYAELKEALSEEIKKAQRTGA

human GMPK = molecular target: T2, human GMPK (Homo sapiens, UniProt Q16774); assay: NMR chemical shift perturbation titration; assay type: binding
T2 sequence (Q16774 1-197): T1 sequence (Q16774 1-197)
Summary of the method: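 15N-GMPK was expressed in M9 medium with 0.5 mM IPTG at 16 °C for 20 h, then diluted to 50–100 μM in 20 mM HEPES, 150 mM NaCl, pH 7.5, 10% D2O. 1H-15N HSQC at 298 K, 700 MHz with cryoprobe. Assignments transferred from BMRB 27151; overlapped peaks excluded. Chemical shift perturbations globally fitted to a one-site model with Kd shared across residues.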

human GMPK wild type [2] = molecular target: T1, human GMPK wild type; assay: ITC binding of nucleotides to wild-type GMPK
Summary of the method: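 ITC at 25 °C with recombinant human GMPK: SUMO-tagged, expressed in E. coli Rosetta (DE3), Ni-purified, tag cut with ULP1, then SEC. Both partners were in 20 mM HEPES pH 7.5 with 150 mM KCl. Cell held 50 μM GMPK; syringe held 1 mM GMP. One 1 μL injection was followed by 19 × 2 μL injections. Triplicate experiments.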

GMPK R148A mutant = molecular target: T3, GMPK R148A mutant (Homo sapiens, UniProt Q16774, R148A); assay: ITC binding, GMPK R148A; details: R148A vs wild type
T3 sequence (Q16774 1-197 R148A): T1 sequence (Q16774 1-197) with R148A
Summary of the method: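 Mutant made by homologous recombination and Sanger-verified, then expressed in E. coli Rosetta (DE3). Purified by Ni column, ULP1 cleavage of the SUMO tag and SEC (20 mM HEPES, 150 mM NaCl, pH 7.5). ITC at 25 °C with 50 μM protein in the cell and 1.25 or 2.5 mM GMP in the syringe. Injections: 1 μL, then 19 × 2 μL.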

GMPK-ATPγS mixture = molecular target: T4, GMPK-ATPγS mixture (Homo sapiens, UniProt Q16774); assay: ITC of GMP into GMPK-ATPγS mixture; details: GMP binding after prior incubation of ATPγS
T4 sequence (Q16774 1-197): T1 sequence (Q16774 1-197)
Summary of the method: (§1)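 GMP titrated into a preformed nucleotide–enzyme mixture by ITC at 25 °C. Cell held 50 μM recombinant human GMPK premixed with 0.5 mM ADP or ATPγS. Syringe held 2 or 2.5 mM GMP. One 1 μL injection, then 19 × 2 μL. Fitted Kd reported.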

GMPK-ADP mixture = molecular target: T5, GMPK-ADP mixture (Homo sapiens, UniProt Q16774); assay: ITC of GMP into GMPK-ADP mixture; details: GMP binding after incubation of ADP
T5 sequence (Q16774 1-197): T1 sequence (Q16774 1-197)
Summary of the method: as §1

mode of inhibition (human GMPK wild type [1]; Michaelis-Menten curves for ATP under 1, 5 and 10 mM SO4 2-): competitive inhibitor of ATP | Kd (human GMPK; read-out: Kd from NMR titration, binding to the p-loop region of GMPK): 5600 µM
SMILES: O=S(=O)(O)O [sulfate ions, sulfate ion]

Kd (human GMPK wild type [2]; GMP binding to GMPK without prior incubation): 32 µM | Kd (human GMPK wild type [2]; read-out: Mean Kd, GMP into GMPK, 150 mM KCl, triplicate experiments): 7.1 µM | Kd (GMPK-ATPγS mixture): 170 µM | Kd (GMPK-ADP mixture): 60 µM
SMILES: Nc1nc2c(ncn2[C@@H]2O[C@H](COP(=O)(O)O)[C@@H](O)[C@H]2O)c(=O)[nH]1 [GMP]
weakening of GMP binding by R148A mutagenesis (GMPK R148A mutant): 1.7 fold

decrease of kcat at 150 mM relative to 10 mM (human GMPK wild type [1]; 150 mM vs 10 mM potassium ions): 1.5 fold | K+ concentration at which the initial reaction rate reached its maximum (human GMPK wild type [1]; saturating substrate conditions): about 7.5 mM
SMILES: [Cl-].[K+] [KCl, potassium chloride]

Kd (human GMPK): 30 µM
SMILES: Nc1ncnc2c1ncn2[C@@H]1O[C@H](CO[P@](=O)(O)O[P@](=O)(O)O[P@@](=O)(O)S)[C@@H](O)[C@H]1O [ATPγS, reference compound]
